Screening results (PubChem BioAssay)
In the library only some 2.4% were active in any assay of this set; here they are far more common.
AP complement: alternative pathway complement inhibition, orthogonal assay; Human serum alternative complement pathway, LPS-coated ELISA, C3 deposition; tested in compound mixtures; inhibition, % at 5 µM; 62,000 compounds, 0.08% hits;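 active means inhibition above 30% in each of the two pooled mixtures holding the compound, so the lower value exceeds 30%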
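Assay system: Human serum alternative complement pathway, C3 deposition on LPS-coated wells | Incubation: 1 h serum-compound exposure at 37 °C | Doses: 5 µM per compound in ten-compound mixtures | Read-out: Percent inhibition | Technique: ELISA with HRP anti-human C3 antibody, TMB substrate, absorbance 450 nm | Replication: Two pool placements per compound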
SF-1 act: SF-1 (human) activation; activation, % at 10 µM; 65,000 compounds, 1.9% hits; CHO-K1 Gal4-SF-1 LBD luciferase reporter; % increase over DMSO SF-1-specific signal;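 active means activation above the mean activation of all tested compounds plus 3 SD, cut at about 50% in these data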
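Assay system: CHO-K1 cells co-transfected with Gal4 DBD–human SF-1 LBD, 5xGal4 luciferase reporter; doses: 10 µM only; incubation: 20 h compound exposure at 37 °C after 1 h cell settling; signal: luciferase light emission; evaluation: percent activation versus DMSO; repeats: one test per compound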
MMP13 inh: blocks human MMP13 activity | P45452 | AID 570 | 65,000 compounds, 0.07% hits | inhibition, % at 4 µM | MMP-13 fTHP FRET cleavage, Mca fluorescence;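 active means inhibition above the mean of compound-free control plate wells plus 3 SD, cut at about 14% in these data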
RORa activator: RORA (human) activation | CHO-K1 Gal4-RORA LBD luciferase reporter, luminescence; percent increase over mock-subtracted basal signal | activation, % at 10 µM | 65,000 compounds, 1.5% hits | AID 560;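 active means activation above the mean of all tested compounds plus 3 SD, cut at about 49% in these data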
Target sequence (P35398 whole entry, looked up, the tested form may be a part): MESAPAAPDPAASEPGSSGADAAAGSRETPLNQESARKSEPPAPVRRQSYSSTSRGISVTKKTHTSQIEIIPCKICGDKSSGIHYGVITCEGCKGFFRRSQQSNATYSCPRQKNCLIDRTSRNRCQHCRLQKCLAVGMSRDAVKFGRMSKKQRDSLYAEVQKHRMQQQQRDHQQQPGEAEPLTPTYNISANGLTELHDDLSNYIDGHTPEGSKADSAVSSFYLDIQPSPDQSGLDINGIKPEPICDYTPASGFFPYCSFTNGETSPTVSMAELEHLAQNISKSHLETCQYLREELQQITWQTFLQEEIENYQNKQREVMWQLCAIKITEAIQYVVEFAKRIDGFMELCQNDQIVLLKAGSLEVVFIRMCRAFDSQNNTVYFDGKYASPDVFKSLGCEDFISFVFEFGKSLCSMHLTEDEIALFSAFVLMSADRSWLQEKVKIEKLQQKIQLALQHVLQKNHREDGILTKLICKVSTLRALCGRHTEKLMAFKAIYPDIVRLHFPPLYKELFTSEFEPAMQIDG
Ec RNAP inh: blocks E. coli RNA polymerase transcription; inhibition, %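 (tested at 10 µM)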; P0A8V2; AID 559; 62,000 compounds, 0.2% hits; fluorescence transcription assay; in the data active means inhibition above about 20%
HePTP inhibitor: inhibitors of human HePTP phosphatase; inhibition, % at 20 µM; AID 521; 110,000 compounds, 0.64% hits; recombinant HePTP phosphatase activity, OD absorbance; P35236; in the data active means inhibition above about 50%
Numbers stand for hits; - = inactive; . = no result given.

SMILES	AP complement	SF-1 act	MMP13 inh	RORa activator	Ec RNAP inh	HePTP inhibitor
CCOC(=O)Nc1sc2c(c1C(N)=O)CCC(C)C2 (configuration not stated)	.	.	.	.	.	103
Cc1ccc(-n2[nH]c(=O)c(/C=c3/c(C)c(C#N)c4nc5ccccc5n4c3=O)c2O)cc1C	.	.	.	.	.	102
CC(=O)NC1=NC(=O)/C(=C\c2ccc(-c3ccc(C(=O)O)cc3)o2)S1	.	.	.	.	.	104
OCC#CCSc1nnc(-c2ccc(Br)cc2)o1	-	-	-	-	40	-
CCCCOC(=O)c1ccc(NC(=O)c2ccoc2C)cc1	-	-	-	-	-	-
COc1cc2c(C(=O)c3ccccc3)c(/C=C/N(C)C)oc2c2ccccc12	.	.	.	.	.	-
CCOC(=O)c1ccc(N2NC(=O)/C(=C/c3cc(Br)ccc3O)C2=O)cc1	.	.	.	.	.	75
COc1ccccc1C(=O)Nc1ccc2oc(-c3ccc(F)cc3)nc2c1	-	-	-	65	-	-
Cc1ccc(C(=O)Nc2ccc(N(C)C)cc2)o1	.	.	.	.	.	-
O=C(Nc1ccc2oc(-c3ccc(F)cc3)nc2c1)c1ccccc1I	.	.	.	.	.	-
CCCNC(=O)c1cc(-c2ccco2)on1	-	-	-	-	-	-
COc1ccc2c(c1OC)C(=O)N1c3ccccc3COC21 (configuration not stated)	-	51	-	82	-	-
C=CCN1C(=O)/C(=C2/Sc3ccccc3N2CCCS(=O)(=O)O)SC1=S	-	-	16	-	-	-
Cc1c(C(=O)NCC(C)C)sc2nc(-c3ccc(F)cc3)cn12	-	-	-	71	-	-
COc1ccccc1-n1c(SCC(=O)c2ccccc2)nc2ccccc2c1=O	.	.	.	.	.	-
COc1ccc(-n2nc(C(=O)NCC(=O)N3CCN(c4ccccn4)CC3)c3ccccc3c2=O)cc1	-	60	-	-	-	-
O=C(CSc1nc2ccccc2o1)Nc1nc2c(s1)CCCC2	-	-	-	-	.	-
Nn1c(SCC(=O)Nc2ccc(F)cc2F)nnc1-c1cccnc1	-	57	-	-	-	-
COc1ccccc1C(=O)N[C@H](C)c1ccccc1	.	.	.	.	.	-
CCCOc1cccc(C(=O)Nc2ccc(NC(=O)c3ccc(Cl)cc3Cl)cc2)c1	.	.	.	.	.	-
COc1ccccc1N(CC(=O)NC(C)c1ccccc1)S(=O)(=O)c1ccccc1 (configuration not stated)	.	.	.	.	.	-
COc1ccc(-c2nnc(SCC#CCO)o2)cc1OC	-	-	-	-	-	-
O=C(Cc1cccs1)Nc1nc2ccccc2s1	-	-	-	58	-	-
COC(=O)CSc1nnc2n(-c3ccc(OC)cc3)c(=O)c3c4c(sc3n12)CCCC4	.	.	.	.	.	-
CCCOc1ccc(C(=O)NCCN2CCOCC2)c(O)c1	.	.	.	.	.	-
SMILES	AP complement	SF-1 act	MMP13 inh	RORa activator	Ec RNAP inh	HePTP inhibitor
Cc1ccc(OCCCCCCN2CCCC2)cc1	.	.	.	.	.	-
Cc1cccc(Nc2ncc3c(n2)CC(C)CC3=O)c1 (configuration not stated)	-	72	-	72	-	-
N=C1S/C(=C\c2ccc(-c3cccc(C(=O)O)c3)o2)C(=O)N1c1ccc2c(c1)OCO2	.	.	.	.	.	103
COc1ccc(/C=C/C2=NC(=C\N(C)C)/C(=O)O2)cc1	.	50	-	-	-	-
CCOc1ccc(N2C(=O)/C(=C/c3ccc(I)o3)C(=O)NC2=S)cc1	.	.	.	.	.	103
CC(=O)Nc1nc2ccc(-c3nc4ccccc4o3)cc2s1	-	-	-	69	-	-
COc1ccc(CC(=O)N2CCN(c3ccccn3)CC2)cc1	-	-	-	-	-	-
O=C(Nc1ccncc1)C1(c2ccccc2)CCCC1	39	-	-	-	-	-
Cc1cccc(-n2cnc3cc(C(=O)N4CCCCC4)ccc32)c1	-	55	-	-	-	-
Cc1csc2nc(CNC(=O)c3ccco3)cn12	-	52	-	-	-	-
CN(C)c1ccnc2sc3c(N(CCO)CCO)ncnc3c12	.	.	.	.	.	-
CC1=C(C#N)c2nc(N)c(C#N)c(C)c2/C1=C\c1ccc(-c2cccc(Cl)c2)o1	.	.	.	.	.	-
O=C(Nc1ccc(Oc2ccc(NC(=O)c3ccco3)cc2)cc1)c1ccco1	.	.	.	.	.	-
Cc1cccc(C(C)C)c1NC(=O)Nc1ccc(Cl)cc1	.	.	.	.	.	-
O=C(O)c1ccc(-n2c(O)c(/C=C3\C=Nc4ccccc43)sc2=S)cc1	.	.	.	.	.	57
CCCOc1ccc(C(=O)Nc2ccc(N(C)C)cc2)cc1	-	-	-	56	-	-
c1ccc(CCc2nc(-c3ccccn3)no2)cc1	-	-	-	54	-	-
CCOC(=O)c1sc(NC(=O)c2ccc(Cl)s2)cc1C	-	54	-	78	-	-
CCSc1nnc(NC(=O)c2cc3c(s2)CCCC3)s1	-	52	-	-	-	-
CCCCOc1ccc(C2C(C#N)=C(N)OC3=C2C(=O)CC(C)(C)C3)cc1 (configuration not stated)	.	.	.	.	.	-
CCc1nnc(NC(=O)CSc2nc3c(cc2C#N)CCCC3)s1	-	78	-	-	-	-
COc1ccccc1CNC(=O)N1CCOCC1	.	.	.	.	.	-
CC(/C=C/c1ccccc1)=N\N=C1/NC(=O)CS1	.	.	.	.	.	-
O=C(O)c1nn2c(C(F)(F)F)c3c(nc2c1Cl)-c1ccccc1CC3	.	.	.	.	.	70
CCCC(=O)N1CCN(c2cc(N3CCCCC3)c(F)cc2[N+](=O)[O-])CC1	.	.	.	.	.	-
SMILES	AP complement	SF-1 act	MMP13 inh	RORa activator	Ec RNAP inh	HePTP inhibitor
CCOC(=O)C(=Cc1ccc(-c2ccc(Cl)cc2Cl)o1)C(=O)OCC	.	.	.	.	.	-
COc1ccc(S(=O)(=O)N2Cc3ccccc3CC2C(=O)Nc2nccs2)cc1OC (configuration not stated)	-	71	-	-	-	-
O=C(Nc1nc2ccc(Cl)cc2s1)c1ccc(Br)o1	-	-	-	54	-	-
C/C(=N/n1cnnc1)c1cccnc1	.	-	-	-	27	-
COc1cc(NC(=O)c2ccc3c(c2)C(=O)N(c2ccccc2OC)C3=O)c(C(=O)O)cc1OC	.	.	.	.	.	-
COc1cc(OC)c(NC2c3ccccc3C(=O)N2c2cc(C)ccn2)cc1Cl (configuration not stated)	-	-	-	84	-	-
O=c1c2c(nc3cc(-c4ccc(Cl)cc4)[nH]n13)CCS2	.	.	.	.	.	96
Cc1ccc([N+](=O)[O-])cc1NC(=O)COc1ccccc1Cl	.	.	.	.	.	-
Cc1ccc2c(c1)c1ncnc(N3CCC4(CC3)OCCO4)c1n2C	-	67	-	62	-	-
COc1ccc2c(c1OC)C(=O)N1c3ccccc3SC21 (configuration not stated)	-	72	-	-	-	-
CCCc1cc(C(N)=O)c(NC(=O)c2ccco2)s1	-	60	-	59	-	-
CCN(CC)C(=O)CSc1ncnc2c(-c3cccs3)nsc12	-	68	-	-	-	-
COc1cccc(/C=N/Nc2nc(N3CCCCC3)nc(N3CCCCC3)n2)c1	.	.	.	.	.	-
